Data reported in ChEMBL document CHEMBL1158572, “Dolabellane-type diterpenoids with antiprotozoan activity from a southwestern Caribbean gorgonian octocoral of the genus Eunicea” (J Nat Prod, 2010).
Activity calls are given as the source filed them. The rule behind the calls is not given here.

Key:
[1] = tested on: Plasmodium falciparum; assay: Antimalarial activity against chloroquine-resistant Plasmodium falciparum W2; type: functional, organism-based
[2] = tested on: MCF7; assay: Antiproliferative activity against human MCF7 cells after 48 hrs by SRB assay; type: functional, cell-based
How it was run: (§1)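 NCI one-dose primary prescreen in a three-line panel (MCF-7 breast, NCI-H460 non-small cell lung, SF-268 CNS). Cytotoxicity was judged against untreated control cells. Antiproliferative activity in this prescreen is required before testing in the 60-cell-line panel.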

[3] = tested on: SF-268; assay: Antiproliferative activity against human SF268 cells after 48 hrs by SRB assay; type: functional, cell-based; how it was run: as §1
[4] = tested on: NCI-H460; assay: Antiproliferative activity against human NCI-H460 cells after 48 hrs by SRB assay; type: functional, cell-based; how it was run: as §1
[5] = tested on: Mycobacterium tuberculosis; assay: Antimycobacterial activity against Mycobacterium tuberculosis at 6.25 ug/ml by Alamar blue assay; type: functional
How it was run: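 Single-concentration screen at 6.25 µg/mL against *M. tuberculosis* growth, read out as percent inhibition.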

[6] = tested on: Hepatitis B virus; assay: Antiviral activity against HBV in human HepG2(2.2.15) cells at 30 mM; type: functional, organism-based

Row | SMILES | IC50 [1] | Activity [2] | Activity [3] | Activity [4] | inhibition at 6.25 µg/mL [5] | Activity [6]
1 | CC(C)=C1C(=O)C[C@@]2(C)C[C@H]3O[C@]3(C)CC[C@@H]3O[C@@]3(C)CC[C@H]12 | 37.7 µM | inactive | inactive | inactive | – | –
2 | CC(=O)OC/C1=C\C[C@]2(C)CC(=O)C(=C(C)C)[C@H]2CC[C@]2(C)O[C@H]2CC1 | 30.6 µM | – | – | – | – | –
3 | C=C1CC/C=C(\C)CC[C@@H]2C(=C(C)C)C(=O)C[C@@]2(C)C[C@@H]1OC(C)=O (relative stereo) | 20.3 µM | – | – | – | ≤ 50% | –
4 | CC(C)=C1C(=O)C[C@@]2(C)C/C=C(\C)CC[C@@H](OO)/C(C)=C/C[C@H]12 (relative stereo) | 36.4 µM | – | – | – | ≤ 50% | inactive
5 | C/C1=C/C[C@]2(C)CC(=O)C(C(C)C)[C@H]2C/C=C(\C)[C@H](OO)CC1 (relative stereo) | 40.9 µM | – | – | – | – | –
6 | C/C1=C/C[C@]2(C)C(=O)C=C(C(C)C)[C@H]2C/C=C(\C)[C@H](OO)CC1 (relative stereo) | 9.4 µM | – | – | – | ≤ 50% | inactive
7 | C=C1CC/C=C(\C)CC[C@@H]2C(=C(C)C)C(=O)C[C@@]2(C)C[C@@H]1O | 36.4 µM | – | – | – | – | –
8 | C/C1=C\C[C@]2(C)CC=C(C(C)(C)O)[C@H]2CC/C(C)=C/CC1 [PALOMINOL] | 31.2 µM | – | – | – | ≤ 50% | inactive
9 | C=C1CCC(=O)[C@@H](C)CC[C@@H]2C(=C(C)C)C(=O)C[C@@]2(C)C[C@@H]1OC(C)=O | 50 µM | – | – | – | – | –
10 | C/C1=C\C[C@]2(C)C(=O)C=C(C(C)C)[C@H]2CC[C@]2(C)O[C@H]2CC1 | 43 µM | – | – | – | – | –
11 | CC(C)=C1C(=O)C[C@@]2(C)C/C=C(\C)CC/C=C(\C)CC[C@H]12 [DOLABELLANE] | 45.5 µM | inactive | – | inactive | ≤ 50% | inactive
12 | CC(C)=C1C(=O)C[C@@]2(C)C/C=C(\C)CCC(=O)[C@H](C)CC[C@H]12 | 13.2 µM | inactive | inactive | inactive | ≤ 50% | inactive
13 | C=C1CC[C@@H](O)[C@]2(C)CC[C@@H]3C(=C(C)C)C(=O)C[C@@]3(C)C[C@@H]12 | – | – | – | – | ≤ 50% | –
14 | C=C1CC[C@@H]2O[C@@]2(C)CC[C@@H]2C(=C(C)C)C(=O)C[C@@]2(C)C[C@@H]1OC(C)=O | 36.1 µM | – | – | – | – | –
15 | CC(C)=C1C(=O)C[C@@]2(C)C/C=C(\C)CC[C@@H]3O[C@@]3(C)CC[C@H]12 | 23.2 µM | inactive | – | inactive | ≤ 50% | –
16 | C/C1=C/C[C@]2(C)C(=O)C=C(C(C)C)[C@H]2CC[C@@]2(C)O[C@@H]2CC1 | ≥ 100 µM | – | – | – | ≤ 50% | –
17 | CC(=O)O[C@H]1C/C(C)=C/C[C@]2(C)CC(=O)C(=C(C)C)[C@H]2CC[C@]2(C)O[C@@H]12 | 33.3 µM | – | – | – | – | –
18 | CC1=CC[C@@H](O)[C@]2(C)CC[C@@H]3C(=C(C)C)C(=O)C[C@@]3(C)C[C@@H]12 | 59.6 µM | – | – | – | ≤ 50% | –
